Converted amounts (≈) assume the structure as drawn. The source made the active and inactive calls. The rule behind the calls is not given here.
Tests used:
[1] = system: Staphylococcus aureus; experiment: Antimicrobial activity against methicillin-resistant Staphylococcus aureus E2125 assessed as concentration required for minimum inhibition of BRP-resistant subpopulation growth by Etest; assay type: functional
Method in brief: (§1)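 Etest (manufacturer's method) and population analysis: overnight cultures serially diluted and plated on TSA with increasing oxacillin or BPR, CFU counted after 48 h at 37°C. Colonies from subpopulations growing at high oxacillin or BPR were picked, restreaked on antibiotic-free TSA for three passages, then retested by population analysis.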

[2] = system: Staphylococcus aureus; experiment: Antimicrobial activity against methicillin-resistant Staphylococcus aureus E2125 assessed as concentration required for bacterial subpopulation growth; assay type: functional; method in brief: as §1
[3] = system: Staphylococcus aureus; experiment: Antimicrobial activity against methicillin-resistant Staphylococcus aureus BK2464 assessed as concentration required for minimum inhibition of BRP-resistant subpopulation growth by Etest; assay type: functional; method in brief: as §1
[4] = system: Staphylococcus aureus; experiment: Antimicrobial activity against methicillin-resistant Staphylococcus aureus HDE288 assessed as concentration required for bacterial subpopulation growth; assay type: functional; method in brief: as §1
[5] = system: Staphylococcus aureus; experiment: Antimicrobial activity against methicillin-resistant Staphylococcus aureus E2125 assessed as concentration required for minimum inhibition of oxacillin-resistant subpopulation growth by Etest; assay type: functional; method in brief: as §1
[6] = system: Staphylococcus aureus; experiment: Antimicrobial activity against methicillin-resistant Staphylococcus aureus HAR22 by Etest; assay type: functional; method in brief: as §1
[7] = system: Staphylococcus aureus; experiment: Antimicrobial activity against methicillin-resistant Staphylococcus aureus HAR24 by Etest; assay type: functional; method in brief: as §1
[8] = system: Staphylococcus aureus; experiment: Antimicrobial activity against methicillin-resistant Staphylococcus aureus USA300 assessed as concentration required for minimum inhibition of BRP-resistant subpopulation growth; assay type: functional; method in brief: as §1
[9] = system: Staphylococcus aureus; experiment: Antimicrobial activity against methicillin-resistant Staphylococcus aureus HAR22 assessed as concentration required for bacterial subpopulation growth; assay type: functional; method in brief: as §1
[10] = system: Staphylococcus aureus; experiment: Antimicrobial activity against methicillin-resistant Staphylococcus aureus HAR22 assessed as concentration required for minimum inhibition of BRP-resistant subpopulation growth; assay type: functional; method in brief: as §1
[11] = system: Staphylococcus aureus; experiment: Antimicrobial activity against methicillin-resistant Staphylococcus aureus HAR24 assessed as concentration required for minimum inhibition of oxacillin-resistant subpopulation growth by Etest; assay type: functional; method in brief: as §1
[12] = system: Staphylococcus aureus; experiment: Antimicrobial activity against methicillin-resistant Staphylococcus aureus HPV107 assessed as concentration required for bacterial subpopulation growth; assay type: functional; method in brief: as §1
[13] = system: Staphylococcus aureus; experiment: Antimicrobial activity against methicillin-resistant Staphylococcus aureus HDE288 assessed as concentration required for minimum inhibition of oxacillin-resistant subpopulation growth by Etest; assay type: functional; method in brief: as §1
[14] = system: Staphylococcus aureus; experiment: Antimicrobial activity against methicillin-resistant Staphylococcus aureus BK2529 assessed as concentration required for minimum inhibition of oxacillin-resistant subpopulation growth by Etest; assay type: functional; method in brief: as §1
[15] = system: Staphylococcus aureus; experiment: Antimicrobial activity against methicillin-resistant Staphylococcus aureus HDE288 assessed as concentration required for minimum inhibition of BRP-resistant subpopulation growth by Etest; assay type: functional; method in brief: as §1
[16] = system: Staphylococcus aureus; experiment: Antimicrobial activity against methicillin-resistant Staphylococcus aureus E2125 by Etest; assay type: functional; method in brief: as §1
[17] = system: Staphylococcus aureus; experiment: Antimicrobial activity against methicillin-resistant Staphylococcus aureus HU25 by Etest; assay type: functional; method in brief: as §1
[18] = system: Staphylococcus aureus; experiment: Antimicrobial activity against methicillin-resistant Staphylococcus aureus COL assessed as concentration required for bacterial subpopulation growth; assay type: functional; method in brief: as §1
[19] = system: Staphylococcus aureus; experiment: Antimicrobial activity against methicillin-resistant Staphylococcus aureus HAR24 assessed as concentration required for bacterial subpopulation growth; assay type: functional; method in brief: as §1
[20] = system: Staphylococcus aureus; experiment: Antimicrobial activity against methicillin-resistant Staphylococcus aureus BK2529 assessed as concentration required for minimum inhibition of BRP-resistant subpopulation growth by Etest; assay type: functional; method in brief: as §1
[21] = molecular target: T1, MecA (Staphylococcus aureus, UniProt Q7DHH4); experiment: Inhibition of methicillin-resistant Staphylococcus aureus COL PBP2a by competitive assay; set-up: species or system Staphylococcus aureus subsp. aureus COL
T1 sequence (Q7DHH4 whole entry): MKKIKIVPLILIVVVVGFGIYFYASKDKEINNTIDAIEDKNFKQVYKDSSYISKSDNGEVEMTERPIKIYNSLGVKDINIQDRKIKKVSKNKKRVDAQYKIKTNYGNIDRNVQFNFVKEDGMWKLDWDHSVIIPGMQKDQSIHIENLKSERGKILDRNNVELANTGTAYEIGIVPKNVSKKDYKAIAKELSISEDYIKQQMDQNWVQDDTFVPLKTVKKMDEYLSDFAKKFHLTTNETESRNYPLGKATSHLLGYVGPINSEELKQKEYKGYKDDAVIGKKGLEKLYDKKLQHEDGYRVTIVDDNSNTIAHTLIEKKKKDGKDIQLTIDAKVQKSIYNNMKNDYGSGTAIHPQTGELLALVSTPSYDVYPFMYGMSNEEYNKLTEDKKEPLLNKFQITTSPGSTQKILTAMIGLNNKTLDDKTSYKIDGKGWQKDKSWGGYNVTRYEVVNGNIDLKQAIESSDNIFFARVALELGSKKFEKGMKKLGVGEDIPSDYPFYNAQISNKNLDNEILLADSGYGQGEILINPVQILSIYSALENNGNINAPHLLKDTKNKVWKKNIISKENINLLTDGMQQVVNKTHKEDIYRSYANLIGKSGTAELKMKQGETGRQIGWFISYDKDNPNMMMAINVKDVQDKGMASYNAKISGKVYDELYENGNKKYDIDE
Method in brief: (§2)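 Purified soluble PBP 2A (mecA expressed in E. coli, 97% pure) at 0.8 µM, preincubated with drug 30 min at 30°C. Then 20 µM Bocillin FL added for 10 min at 37°C, quenched with SDS-PAGE buffer and boiled. Drug range 0.5–20 µM; for IC50, BPR 0.5–200 µM or oxacillin 5–6,000 µM. Curve fitting.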

[22] = system: Staphylococcus aureus; experiment: Displacement of benzyl-[14C]penicillin from Staphylococcus aureus PBP2 RU130 mutant by in vitro competitive assay; settings: COL
Method in brief: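 Membranes from PBP 2 insertional mutant RU130 (Tn551 in transpeptidase domain), late exponential phase, 150 µg protein, preincubated with increasing oxacillin or BPR 10 min at 30°C. Then labelled with 20 µg/ml benzyl[14C]penicillin 10 min at 37°C and stopped with excess unlabelled penicillin in SDS. SDS-PAGE with phosphor screen exposure for 2 weeks.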

[23] = system: Staphylococcus aureus; experiment: Antimicrobial activity against methicillin-resistant Staphylococcus aureus BK2464 assessed as concentration required for bacterial subpopulation growth; assay type: functional; method in brief: as §1
[24] = system: Staphylococcus aureus; experiment: Antimicrobial activity against methicillin-resistant Staphylococcus aureus HU25 assessed as concentration required for bacterial subpopulation growth; assay type: functional; method in brief: as §1
[25] = system: Staphylococcus aureus; experiment: Antimicrobial activity against methicillin-resistant Staphylococcus aureus USA300 assessed as concentration required for minimum inhibition of oxacillin-resistant subpopulation growth by Etest; assay type: functional; method in brief: as §1
[26] = system: Staphylococcus aureus; experiment: Antimicrobial activity against methicillin-resistant Staphylococcus aureus HPV107 by Etest; assay type: functional; method in brief: as §1
[27] = system: Staphylococcus aureus; experiment: Antimicrobial activity against vancomycin-intermediate Staphylococcus aureus Mu50 by Etest; assay type: functional
Method in brief: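 Etest and population analysis: overnight cultures plated on TSA with increasing vancomycin, oxacillin or BPR, CFU counted after 48 h at 37°C. For VRSA strains, vancomycin plates also run with constant 1 µg/ml BPR. Vancomycin Etest read after overnight 37°C incubation on TSA with or without 1 µg/ml BPR.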

[28] = system: Staphylococcus aureus; experiment: Antimicrobial activity against methicillin-resistant Staphylococcus aureus COL by Etest; assay type: functional; method in brief: as §1
[29] = system: Staphylococcus aureus; experiment: Antimicrobial activity against methicillin-resistant Staphylococcus aureus BK2529 assessed as concentration required for bacterial subpopulation growth; assay type: functional; method in brief: as §1
[30] = molecular target: T2, MecA (Staphylococcus aureus) (UniProt Q7DHH4); experiment: Inhibition of methicillin-resistant Staphylococcus aureus COL PBP2a at 10 uM by competitive assay; settings: Staphylococcus aureus subsp. aureus COL; method in brief: as §2
T2 sequence (whole entry): T1 sequence (Q7DHH4 whole entry)

[31] = system: Staphylococcus aureus; experiment: Antimicrobial activity against methicillin-resistant Staphylococcus aureus HAR22 assessed as concentration required for minimum inhibition of oxacillin-resistant subpopulation growth by Etest; assay type: functional; method in brief: as §1

With `Nc1nc(/C(=N/O)C(=O)N[C@@H]2C(=O)N3C(C(=O)O)=C(/C=C4\CCN([C@@H]5CCNC5)C4=O)CS[C@H]23)ns1` [CEFTOBIPROLE] the Activity [1] was 1.5 µg/mL, the Activity [2] was 6 µg/mL and the Activity [3] was 3 µg/mL. The Activity [4] was 3 µg/mL, the Activity [5] was 0.8 µg/mL and the MIC [6] was 0.8 µg/mL (≈ 1.5 µM). It also gave an MIC [7] of 1.5 µg/mL (≈ 2.81 µM), an Activity [8] of 0.8 µg/mL and an Activity [9] of 1.5 µg/mL. The Activity [10] was 3 µg/mL, the Activity [11] was 1.5 µg/mL and the Activity [12] was 3 µg/mL. It also gave an Activity [13] of 1.5 µg/mL, an Activity [14] of 1.5 µg/mL and an Activity [15] of 1.5 µg/mL. The MIC [16] was 0.8 µg/mL (≈ 1.5 µM), the MIC [17] was 3 µg/mL (≈ 5.61 µM) and the Activity [18] was 3 µg/mL. For the same compound, the Activity [19] was 3 µg/mL, the Activity [20] was 1.5 µg/mL and the IC50 [21] was 3.2 µM. For the same compound, the Activity [22] was “Active”, the Activity [23] was 1.5 µg/mL and the Activity [24] was 3 µg/mL. For the same compound, the Activity [25] was 1.5 µg/mL, the MIC [26] was 0.8 µg/mL (≈ 1.5 µM) and the MIC [27] was 3 µg/mL (≈ 5.61 µM). It also gave an MIC [28] of 3 µg/mL (≈ 5.61 µM), an Activity [29] of 3 µg/mL and an inhibition [30] of 66%. It also gave an Activity [31] of 0.8 µg/mL.

Source: ChEMBL document CHEMBL1275462 (Antimicrob Agents Chemother, 2008)
